Results taken from ChEMBL document CHEMBL4406794, “N-(7-Cyano-6-(4-fluoro-3-(2-(3-(trifluoromethyl)phenyl)acetamido)phenoxy)benzo[d]thiazol-2-yl)cyclopropanecarboxamide (TAK-632) Analogues as Novel Necroptosis Inhibitors by Targeting Receptor-Interacting Protein Kinase 3 (RIPK3): Synthesis, Structure-Activity Relationships, and in Vivo Efficacy” (J Med Chem, 2019).
Calls of active or inactive are those of the source. The calls are words filed in the database; no cut-off is given here.

Key:
[1] = AUC (0 to infinity) in Sprague-Dawley rat at 1 mg/kg, iv by LC-tandem mass spectrometry analysis; type: ADME, organism-based; parameters: dose 1 mg/kg, time infinity, route intravenous; settings: in vivo
Method in brief: (§1)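 Male Sprague-Dawley rats dosed once i.v. at 1 mg/kg or intragastrically at 5 mg/kg. Compound dissolved in 5% DMSO, 10% Tween 80, 75% physiological saline at 0.2 and 1 mg/mL. Blood taken at several time points, plasma spun at 4 °C, stored at -80 °C, assayed by LC/MS/MS. Parameters from individual animals by noncompartmental analysis.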

[2] = target: Cyclin-dependent kinase 2 (Homo sapiens) (UniProt P24941); test: Inhibition of wild-type human full length CDK2 (M1 to L298 residues) expressed in bacterial expression system assessed as enzyme remaining activity at 1000 nM by Kinomescan method relative to control
[3] = species on record: Homo sapiens; test: Selectivity ratio of Kd for human partial length RIPK1 (M1 to K305 residues) expressed in bacterial expression system to Kd for wild-type human partial length RIPK3 (M1 to Q307 residues) expressed in bacterial expression system
[4] = target: Mixed lineage kinase domain-like protein (Homo sapiens) (UniProt Q8NB16); test: Inhibition of MLKL phosphorylation in TNFalpha/smac mimetic/Z-VAD-fmk stimulated human HT-29 cells at 1 uM treated prior to TNFalpha/smac mimetic/Z-VAD-fmk stimulation and measured after 2 to 4 hrs by SDS-PAGE based immunoblot assay; type: cell-based
Mixed lineage kinase domain-like protein (Homo sapiens), sequence (Q8NB16 whole entry, the tested form may be a part): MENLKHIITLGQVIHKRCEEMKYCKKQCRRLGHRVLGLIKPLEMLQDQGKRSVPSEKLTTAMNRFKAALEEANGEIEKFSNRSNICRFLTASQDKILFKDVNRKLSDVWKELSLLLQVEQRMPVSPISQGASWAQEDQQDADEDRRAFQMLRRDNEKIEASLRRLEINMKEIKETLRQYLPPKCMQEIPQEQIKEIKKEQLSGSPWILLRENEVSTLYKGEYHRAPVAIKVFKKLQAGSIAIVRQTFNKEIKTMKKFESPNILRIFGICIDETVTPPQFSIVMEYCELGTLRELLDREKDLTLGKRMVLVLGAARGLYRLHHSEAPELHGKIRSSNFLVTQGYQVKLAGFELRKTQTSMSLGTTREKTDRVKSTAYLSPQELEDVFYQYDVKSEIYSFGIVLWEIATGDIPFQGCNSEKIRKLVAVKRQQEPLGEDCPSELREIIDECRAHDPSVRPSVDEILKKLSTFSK

[5] = AUC (0 to infinity) in Sprague-Dawley rat at 5 mg/kg, po by LC-tandem mass spectrometry analysis; type: ADME, organism-based; parameters: dose 5 mg/kg, time infinity, route oral; settings: in vivo; method in brief: as §1
[6] = tested on: L929; test: Cytoprotection against TNFalpha/Z-VAD-fmk-induced necroptosis in mouse L929 cells at 0.01 to 1 uM treated prior to TNFalpha/Z-VAD-fmk stimulation and measured after 4 hrs by cell-Titer Glo luminescent cell viability assay; type: functional, cell-based
Method in brief: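 Mouse L929 cells (DMEM, 10% FBS) pretreated with compound at the indicated concentrations, then given mouse TNF-α 20 ng/mL and z-VAD-fmk 20 μM for 4 h. Viability read by CellTiter-Glo luminescence.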

[7] = target: Dual specificity mitogen-activated protein kinase kinase 1 (Homo sapiens) (UniProt Q02750); test: Inhibition of wild-type human full length MEK1 (M1 to V393 residues) expressed in mammalian expression system assessed as enzyme remaining activity at 1000 nM by Kinomescan method relative to control
Dual specificity mitogen-activated protein kinase kinase 1 (Homo sapiens), sequence (Q02750 whole entry, the tested form may be a part): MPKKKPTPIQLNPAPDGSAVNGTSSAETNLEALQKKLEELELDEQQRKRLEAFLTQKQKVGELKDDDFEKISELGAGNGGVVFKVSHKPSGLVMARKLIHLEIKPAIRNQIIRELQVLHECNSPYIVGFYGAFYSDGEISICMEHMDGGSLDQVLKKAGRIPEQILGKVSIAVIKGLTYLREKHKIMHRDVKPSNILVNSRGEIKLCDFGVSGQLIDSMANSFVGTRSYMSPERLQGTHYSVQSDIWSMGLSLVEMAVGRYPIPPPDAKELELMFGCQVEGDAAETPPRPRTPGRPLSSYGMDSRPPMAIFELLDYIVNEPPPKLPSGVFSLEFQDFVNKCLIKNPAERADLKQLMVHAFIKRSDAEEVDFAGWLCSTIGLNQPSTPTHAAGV

[8] = target: Fibroblast growth factor receptor 3 (Homo sapiens) (UniProt P22607); test: Inhibition of wild-type human partial length FGFR3 (R442 to S771 residues) expressed in bacterial expression assessed as enzyme remaining activity at 1000 nM by Kinomescan method relative to control
Fibroblast growth factor receptor 3 (Homo sapiens), sequence (P22607 23-806 limits assumed): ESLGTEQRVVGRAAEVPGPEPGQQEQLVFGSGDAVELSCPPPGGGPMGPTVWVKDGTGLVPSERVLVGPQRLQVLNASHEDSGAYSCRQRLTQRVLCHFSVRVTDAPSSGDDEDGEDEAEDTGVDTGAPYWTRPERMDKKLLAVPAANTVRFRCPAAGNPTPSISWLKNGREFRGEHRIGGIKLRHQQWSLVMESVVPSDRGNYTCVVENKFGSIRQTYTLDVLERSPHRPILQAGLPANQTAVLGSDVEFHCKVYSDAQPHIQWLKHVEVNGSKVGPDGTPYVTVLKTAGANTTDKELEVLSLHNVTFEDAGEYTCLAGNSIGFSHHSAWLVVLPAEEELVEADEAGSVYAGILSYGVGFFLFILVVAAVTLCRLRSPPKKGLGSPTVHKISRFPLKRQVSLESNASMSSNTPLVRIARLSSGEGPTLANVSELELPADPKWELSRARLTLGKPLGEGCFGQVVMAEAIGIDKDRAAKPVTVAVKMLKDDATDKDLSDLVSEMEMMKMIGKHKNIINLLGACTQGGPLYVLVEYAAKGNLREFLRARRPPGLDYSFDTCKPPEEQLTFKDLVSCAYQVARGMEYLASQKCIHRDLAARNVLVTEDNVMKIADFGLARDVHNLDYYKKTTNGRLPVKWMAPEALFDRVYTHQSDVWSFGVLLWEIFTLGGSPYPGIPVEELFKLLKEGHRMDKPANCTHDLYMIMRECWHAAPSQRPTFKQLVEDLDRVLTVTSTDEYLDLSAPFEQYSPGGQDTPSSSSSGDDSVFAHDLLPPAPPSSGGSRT

[9] = AUC (0 to t) in Sprague-Dawley rat at 5 mg/kg, po by LC-tandem mass spectrometry analysis; type: ADME, organism-based; settings: in vivo; method in brief: as §1
[10] = target: Inhibitor of nuclear factor kappa-B kinase subunit beta (Homo sapiens) (UniProt O14920); test: Inhibition of wild-type human full length IKK-beta (M1 to S756 residues) expressed in mammalian expression system assessed as enzyme remaining activity at 1000 nM by Kinomescan method relative to control
Inhibitor of nuclear factor kappa-B kinase subunit beta (Homo sapiens), sequence (O14920 whole entry, the tested form may be a part): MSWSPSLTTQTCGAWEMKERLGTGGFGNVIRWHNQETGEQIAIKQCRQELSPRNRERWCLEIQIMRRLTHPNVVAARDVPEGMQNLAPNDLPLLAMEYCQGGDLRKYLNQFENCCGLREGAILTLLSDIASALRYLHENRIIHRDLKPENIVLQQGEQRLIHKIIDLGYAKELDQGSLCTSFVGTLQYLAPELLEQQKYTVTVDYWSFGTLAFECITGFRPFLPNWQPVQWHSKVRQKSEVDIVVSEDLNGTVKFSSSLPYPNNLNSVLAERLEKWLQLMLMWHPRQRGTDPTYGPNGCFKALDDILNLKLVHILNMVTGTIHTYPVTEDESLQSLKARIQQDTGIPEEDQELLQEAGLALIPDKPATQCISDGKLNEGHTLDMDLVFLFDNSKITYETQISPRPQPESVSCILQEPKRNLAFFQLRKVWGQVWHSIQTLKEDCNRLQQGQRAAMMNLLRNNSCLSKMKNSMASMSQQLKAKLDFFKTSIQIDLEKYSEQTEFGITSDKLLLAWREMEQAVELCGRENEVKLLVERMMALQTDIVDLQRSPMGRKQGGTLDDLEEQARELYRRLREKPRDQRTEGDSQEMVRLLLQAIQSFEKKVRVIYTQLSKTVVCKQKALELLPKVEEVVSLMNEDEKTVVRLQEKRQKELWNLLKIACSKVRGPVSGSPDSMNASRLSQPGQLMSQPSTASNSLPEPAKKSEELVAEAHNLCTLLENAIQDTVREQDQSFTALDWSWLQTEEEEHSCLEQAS

[11] = Tmax in Sprague-Dawley rat at 1 mg/kg, iv by LC-tandem mass spectrometry analysis; type: ADME, organism-based; settings: in vivo
Method in brief: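 Male Sprague-Dawley rats received compound iv (1 mg/kg) or intragastrically (5 mg/kg). The vehicle was 5% DMSO, 10% Tween 80 and 75% saline, at 0.2 or 1 mg/mL. Blood was sampled at several time points and centrifuged at 4 °C. Plasma was stored at -80 °C and analysed by LC/MS/MS. Parameters were derived by noncompartmental analysis of individual animal data.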

[12] = tested on: HT-29; test: Effect on TNFalpha/cycloheximide-induced apoptosis in human HT-29 cells at 3 uM treated prior to TNFalpha/cycloheximide stimulation and measured after 20 hrs by cell-Titer Glo luminescent cell viability assay; type: cell-based; settings: ht-29, 20 h
Method in brief: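 HT-29 cells pretreated with compound at 3 μM or DMSO, then given TNF-α 20 ng/mL with either cycloheximide 5 μg/mL (TC) or Smac mimetic 10 nM (TS) for 20 h. Viability read by CellTiter-Glo luminescence.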

[13] = target: Hepatocyte growth factor receptor (Homo sapiens) (UniProt P08581); test: Inhibition of wild-type human partial length MET (D1010 to S1367 residues) expressed in bacterial expression system assessed as enzyme remaining activity at 1000 nM by Kinomescan method relative to control
Hepatocyte growth factor receptor (Homo sapiens), sequence (P08581 whole entry, the tested form may be a part): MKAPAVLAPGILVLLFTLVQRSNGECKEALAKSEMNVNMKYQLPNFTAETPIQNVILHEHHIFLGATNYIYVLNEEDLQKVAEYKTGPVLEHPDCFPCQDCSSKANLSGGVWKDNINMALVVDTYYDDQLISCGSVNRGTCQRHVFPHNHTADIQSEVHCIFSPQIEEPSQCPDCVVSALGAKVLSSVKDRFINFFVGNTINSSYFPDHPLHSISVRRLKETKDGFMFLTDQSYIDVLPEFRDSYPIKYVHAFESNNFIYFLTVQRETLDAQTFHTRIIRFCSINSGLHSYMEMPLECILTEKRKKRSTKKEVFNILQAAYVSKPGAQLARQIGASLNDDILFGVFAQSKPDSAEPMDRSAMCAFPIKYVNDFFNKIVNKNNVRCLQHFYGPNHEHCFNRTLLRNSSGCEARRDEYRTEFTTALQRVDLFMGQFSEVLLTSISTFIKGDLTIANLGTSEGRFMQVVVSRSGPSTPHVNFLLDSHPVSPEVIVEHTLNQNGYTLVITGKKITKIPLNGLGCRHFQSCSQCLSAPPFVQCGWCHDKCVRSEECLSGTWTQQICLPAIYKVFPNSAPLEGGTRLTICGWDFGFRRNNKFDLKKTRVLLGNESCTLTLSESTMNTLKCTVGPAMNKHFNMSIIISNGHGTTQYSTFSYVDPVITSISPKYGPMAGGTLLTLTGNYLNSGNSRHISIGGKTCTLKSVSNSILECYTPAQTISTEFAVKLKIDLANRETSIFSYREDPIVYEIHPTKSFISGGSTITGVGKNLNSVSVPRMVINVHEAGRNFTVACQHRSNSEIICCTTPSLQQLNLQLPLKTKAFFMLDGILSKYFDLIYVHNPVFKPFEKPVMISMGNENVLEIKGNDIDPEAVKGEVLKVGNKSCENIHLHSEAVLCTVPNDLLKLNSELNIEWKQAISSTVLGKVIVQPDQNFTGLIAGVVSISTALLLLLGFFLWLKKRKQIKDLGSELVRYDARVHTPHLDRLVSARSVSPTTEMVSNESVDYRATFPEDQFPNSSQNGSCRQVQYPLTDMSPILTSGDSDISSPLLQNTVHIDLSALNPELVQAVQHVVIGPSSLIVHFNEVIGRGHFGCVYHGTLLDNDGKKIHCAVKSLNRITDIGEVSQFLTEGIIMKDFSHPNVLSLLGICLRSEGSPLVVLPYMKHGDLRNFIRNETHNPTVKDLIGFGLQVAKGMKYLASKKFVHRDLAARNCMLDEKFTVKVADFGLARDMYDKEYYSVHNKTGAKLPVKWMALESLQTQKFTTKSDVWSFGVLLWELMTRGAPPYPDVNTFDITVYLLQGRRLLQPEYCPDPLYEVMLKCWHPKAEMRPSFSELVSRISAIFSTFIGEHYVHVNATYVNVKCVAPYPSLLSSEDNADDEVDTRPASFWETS

[14] = tested on: Mus musculus; test: Protection against TNFalpha/Z-VAD-fmk-induced C57BL/6J mouse model of systemic inflammatory response syndrome at 25 mg/kg, po administered via gavage 2 hrs prior to Z-VAD-fmk addition for 15 mins followed by TNFalpha stimulation for 1 hr and subsequent Z-VAD-fmk addition meaured up to 50 hrs post TNFalpha stimulation relative to control; type: functional
Method in brief: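 Overnight-fasted C57BL/6 female mice, n=10 per group. Test compound was given by oral gavage 2 h before mTNF-α. z-VAD-fmk (180 µg) was injected ip, then 15 min later mTNF-α in endotoxin-free PBS was injected iv (400 µg/kg). A second z-VAD-fmk dose (70 µg) was given ip 1 h after TNF. Body temperature and survival were followed against vehicle. One-way ANOVA was used.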

[15] = Clearance in Sprague-Dawley rat at 1 mg/kg, iv by LC-tandem mass spectrometry analysis; type: ADME, organism-based; settings: in vivo; method in brief: as §1
[16] = target: Dual specificity mitogen-activated protein kinase kinase 2 (Homo sapiens) (UniProt P36507); test: Inhibition of wild-type human full length MEK2 (M1 to V400 residues) expressed in mammalian expression system assessed as enzyme remaining activity at 1000 nM by Kinomescan method relative to control
Dual specificity mitogen-activated protein kinase kinase 2 (Homo sapiens), sequence (P36507 whole entry, the tested form may be a part): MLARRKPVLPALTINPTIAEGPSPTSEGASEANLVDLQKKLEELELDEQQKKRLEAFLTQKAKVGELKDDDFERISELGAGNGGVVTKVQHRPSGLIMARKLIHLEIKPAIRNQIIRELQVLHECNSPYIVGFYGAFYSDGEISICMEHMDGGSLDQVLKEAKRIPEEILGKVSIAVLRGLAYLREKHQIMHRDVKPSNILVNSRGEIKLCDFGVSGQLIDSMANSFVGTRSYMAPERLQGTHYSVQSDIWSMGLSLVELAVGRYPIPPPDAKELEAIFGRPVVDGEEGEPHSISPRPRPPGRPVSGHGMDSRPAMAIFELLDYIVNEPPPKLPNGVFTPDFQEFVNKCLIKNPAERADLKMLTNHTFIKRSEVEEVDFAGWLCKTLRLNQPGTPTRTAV

[17] = target: T1, Receptor-interacting serine/threonine-protein kinase 1 (Homo sapiens, UniProt Q13546); test: Inhibition of RIPK1 phosphorylation in TNFalpha/smac mimetic/Z-VAD-fmk stimulated human HT-29 cells at 1 uM treated prior to TNFalpha/smac mimetic/Z-VAD-fmk stimulation and measured after 2 to 4 hrs by SDS-PAGE based immunoblot assay; type: cell-based; settings: ht-29, 1 µM
T1 sequence (Q13546 whole entry): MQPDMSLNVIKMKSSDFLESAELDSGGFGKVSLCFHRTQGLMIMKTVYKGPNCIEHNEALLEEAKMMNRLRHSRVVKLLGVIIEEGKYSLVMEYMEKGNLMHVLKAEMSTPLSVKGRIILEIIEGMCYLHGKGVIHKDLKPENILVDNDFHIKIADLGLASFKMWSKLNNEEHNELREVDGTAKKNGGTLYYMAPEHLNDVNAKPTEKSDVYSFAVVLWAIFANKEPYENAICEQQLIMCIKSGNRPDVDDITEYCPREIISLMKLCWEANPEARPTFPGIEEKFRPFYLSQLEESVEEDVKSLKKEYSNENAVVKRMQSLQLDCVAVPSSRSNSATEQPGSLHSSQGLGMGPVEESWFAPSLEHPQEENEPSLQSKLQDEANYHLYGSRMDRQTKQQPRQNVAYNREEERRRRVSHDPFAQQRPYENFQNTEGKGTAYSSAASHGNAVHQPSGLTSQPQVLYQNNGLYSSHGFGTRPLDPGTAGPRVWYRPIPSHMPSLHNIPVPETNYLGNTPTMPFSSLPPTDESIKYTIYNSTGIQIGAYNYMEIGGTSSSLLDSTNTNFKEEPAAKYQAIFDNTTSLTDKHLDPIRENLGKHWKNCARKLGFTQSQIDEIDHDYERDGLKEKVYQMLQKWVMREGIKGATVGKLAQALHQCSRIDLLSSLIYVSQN

O=C(Nc1cccc(Br)c1)Nc1cc(Oc2ccc3nc(NC(=O)C4CC4)sc3c2)ccc1F
AUC(0-inf) [1]: 6500 ng·h/mL
Activity [2]: 93%
Ratio [3]: > 61.7
inhibition [4]: Active
AUC(0-inf) [5]: 9320 ng·h/mL
Activity [6]: Active
Activity [7]: 100%
Activity [8]: 62%
AUC(0-t) [9]: 7010 ng·h/mL
Activity [10]: 97%
Tmax [11]: 4.98 min
Activity [12]: Non-Toxic
Activity [13]: 14%
Activity [14]: 100%
clearance [15]: 2.6 mL/min/kg
Activity [16]: 83%
inhibition (INH) [17]: Not Active
